# Results from ChEMBL document CHEMBL1122616, “Latent inhibitors of aldehyde dehydrogenase as alcohol deterrent agents” (J Med Chem, 1984).
# Molecular target: T1, Aldehyde dehydrogenase 1A1 (Rattus norvegicus) (UniProt P51647)
# T1 sequence (whole entry): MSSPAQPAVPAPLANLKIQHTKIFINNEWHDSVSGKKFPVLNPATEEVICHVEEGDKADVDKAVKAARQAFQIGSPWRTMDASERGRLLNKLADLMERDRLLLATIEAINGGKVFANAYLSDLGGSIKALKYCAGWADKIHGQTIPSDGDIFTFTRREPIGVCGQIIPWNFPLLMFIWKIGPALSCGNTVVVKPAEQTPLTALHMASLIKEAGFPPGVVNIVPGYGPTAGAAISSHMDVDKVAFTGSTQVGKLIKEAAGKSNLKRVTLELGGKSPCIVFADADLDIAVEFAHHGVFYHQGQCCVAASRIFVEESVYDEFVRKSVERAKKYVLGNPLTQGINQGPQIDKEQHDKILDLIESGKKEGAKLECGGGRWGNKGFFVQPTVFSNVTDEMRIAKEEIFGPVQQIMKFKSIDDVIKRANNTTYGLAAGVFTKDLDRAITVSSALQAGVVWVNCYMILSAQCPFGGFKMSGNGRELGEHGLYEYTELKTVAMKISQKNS
# Assay: Evaluated in vivo for inhibition of liver mitochondrial aldehyde dehydrogenase activity 2 hour after administering into rats, at a dose of 1.25 mmol/kg
# Assay type: organism-based
# Conditions: scale: nmol of acetaldehyde(AcH) oxide per minute per mg of protein
# In short: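 Rats given 1.25 mmol/kg ip; controls given saline. Killed 2 h later. Intact liver mitochondria prepared at 0 °C and kept cold until assay. After 5-min preincubation at 38 °C, 200 nmol AcH added. Quenched after 5 min with HClO₄. Activity given as nmol AcH oxidized/min/mg protein (Lowry), mean ± SEM.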
row,Compound,Activity
1,c1ccc(CNC2CC2)cc1,2.68
2,CN(Cc1ccccc1)C1CC1,3.48
